Our source for the outcome values is PubChem BioAssay AID504348 (Broad Institute, 2011).

Records with an inconclusive call do not appear. The source made the active and inactive calls.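 Rule for the calls: active = dose curve reaching 10% of the positive control caspase signal at or below the top valid dose; inconclusive = no clear call, values can overlap the other calls; inactive = reverse-direction response, or no crossing within range.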

A short description of this assay: apoptosis induction in Mcl1-reliant human cancer line – cell-based, HMC 1-8, luminescence, dry powder, set 3, counter-screen for A1 inhibitor project, dose response (AID 504348). The note with it: HMC 1-8 cells, caspase-Glo luminescence, 4 h; series mostly up to 35 µM. The essentials: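 Assay system: HMC 1-8 human cancer cells, low A1, Mcl1-dependent | Input: 2500 cells per well | Buffer or medium: RPMI-1640 growth medium with 10% FBS | Dosing: Compound added by pin transfer | Times: 4 h compound exposure, 37 °C, plus 1 h room-temperature detection | Measured by: CaspaseGlo luminescence | Read-out: Caspase activation from luminescent signal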
Background: Counterscreens check selectivity or assay interference.
Regarding `CCn1c(=O)c([N+](=O)[O-])c(Sc2ccc(C)cc2)c2ccccc21`, the result was inactive. For the molecule `COCCn1c(=O)c([N+](=O)[O-])c(Sc2ccc(C)cc2)c2ccccc21`, the result was inactive. The result for `O=c1[nH]c2ccccc2c(Cl)c1[N+](=O)[O-]` reads “inactive”; that for `Cc1ccc(Sc2c([N+](=O)[O-])c(=O)n(Cc3ccccc3)c3ccccc23)cc1`, “inactive”.

With `Cn1c(=O)c(Sc2ccccn2)c(Sc2ccccn2)c2ccccc21`, the call was inactive.

As to `COc1ccc(N2CCN(c3nc(NCCc4ccc(OC)c(OC)c4)nc(N4CCOCC4)n3)CC2)cc1`, the molecule was called inactive. On to `COc1ccc(CCNc2nc(N3CCCC3)nc(N3CCCC3)n2)cc1OC`, for which the molecule was called inactive. The result for `O=C(COc1ccc(Cl)cc1Cl)NNc1nc(N2CCOCC2)nc(N2CCOCC2)n1` reads “inactive”; that for `C/C(=N\Nc1nc(N2CCCCC2)nc(N2CCCCC2)n1)c1ccc(F)cc1`, “inactive”; that for `COc1nc2ccccc2c(Sc2ccc(C)cc2)c1[N+](=O)[O-]`, “inactive”. As for `COc1ccc(CCNc2nc(N3CCOCC3)nc(N3CCOCC3)n2)cc1OC`, the molecule was classed as inactive.
